Results on 4 compounds are retold here after ChEMBL document CHEMBL2375359, “Synthesis and antibacterial evaluation of novel pleuromutilin derivatives” (2013).

Holding throughout (assay type): functional
For experiment [1], the system named is Streptococcus agalactiae. Briefly: Antibacterial activity against Streptococcus agalactiae at 80 ug/ml after 24 hrs by Oxford cup assay. The settings on record: read-out: IZ. In short, it runs like this: (§1)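 Oxford cup diffusion with clinical isolates. Inoculum made in 0.9% saline to a McFarland standard and spread evenly on nutrient agar. Compound solutions, prepared as for the agar dilution test, were added at the stated concentration to Oxford cups set equidistant on the agar surface. Inhibition zones were measured after 24 h at 37 °C.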

The test system of experiment [2] is Streptococcus agalactiae. In words: Antibacterial activity against Streptococcus agalactiae at 160 ug/ml after 24 hrs by Oxford cup assay. The settings on record: read-out: IZ. The procedure, abridged:
as §1

The test system of experiment [3] is Escherichia coli. Briefly: Antibacterial activity against Escherichia coli at 80 ug/ml after 24 hrs by Oxford cup assay. The settings on record: read-out: IZ. The procedure, abridged:
as §1

Experiment [4] deals with Streptococcus agalactiae. Briefly: Antibacterial activity against Streptococcus agalactiae at 320 ug/ml after 24 hrs by Oxford cup assay. The settings on record: read-out: IZ. The procedure, abridged:
as §1

In experiment [5] the test system is Escherichia coli. Briefly: Antibacterial activity against Escherichia coli at 160 ug/ml after 24 hrs by Oxford cup assay. The following applies: read-out: IZ. The procedure, abridged: as §1
In experiment [6] the test system is Escherichia coli. Briefly: Antibacterial activity against Escherichia coli at 320 ug/ml after 24 hrs by Oxford cup assay. The settings on record: read-out: IZ. In short, it runs like this:
as §1

The subject of experiment [7] is Staphylococcus epidermidis. Briefly: Antibacterial activity against methicillin-resistant Staphylococcus epidermidis at 80 ug/ml after 24 hrs by Oxford cup assay. The following applies: read-out: IZ. The procedure, abridged:
(§2)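 Oxford cup diffusion: clinical isolate inoculum in 0.9% saline set by McFarland standard, spread evenly on nutrient agar. Cups placed equidistant on the surface and filled with compound solutions prepared as for the agar dilution test, at several concentrations. Inhibition zone measured after 24 h at 37 °C.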

In experiment [8] the test system is Staphylococcus epidermidis. In words: Antibacterial activity against methicillin-resistant Staphylococcus epidermidis at 160 ug/ml after 24 hrs by Oxford cup assay. The settings on record: read-out: IZ. The procedure, abridged:
as §2

In experiment [9] the test system is Staphylococcus epidermidis. In words: Antibacterial activity against methicillin-resistant Staphylococcus epidermidis at 320 ug/ml after 24 hrs by Oxford cup assay. The settings on record: read-out: IZ. In short, it runs like this:
as §2

Experiment [10] relates to Staphylococcus aureus. In words: Antibacterial activity against methicillin-resistant Staphylococcus aureus at 80 ug/ml after 24 hrs by Oxford cup assay. The settings on record: read-out: IZ. The procedure, abridged:
as §2

Experiment [11] concerns Staphylococcus aureus. In words: Antibacterial activity against methicillin-resistant Staphylococcus aureus at 160 ug/ml after 24 hrs by Oxford cup assay. The following applies: read-out: IZ. The procedure, abridged: as §2
Experiment [12] relates to Staphylococcus aureus. Briefly: Antibacterial activity against methicillin-resistant Staphylococcus aureus at 320 ug/ml after 24 hrs by Oxford cup assay. The following applies: read-out: IZ. The procedure, abridged:
as §2

Experiment [13] relates to Streptococcus agalactiae. Briefly: Antibacterial activity against Streptococcus agalactiae after 48 hrs by agar dilution method. The procedure, abridged: (§3)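 Agar dilution per NCCLS on clinical isolates. 2-fold serial dilutions of compound (2 mL) mixed into 18 mL hot Mueller-Hinton agar. Inoculum from blood slants, adjusted to approx. 10⁵–10⁶ cfu/mL in sterile 0.90% NaCl, then spotted onto the plates. Incubated 36.5 °C, 48 h. MIC is the lowest concentration giving complete growth inhibition. Run in triplicate at pH 7.40.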

Experiment [14] has as its system Escherichia coli. Briefly: Antibacterial activity against Escherichia coli after 48 hrs by agar dilution method. In short, it runs like this:
as §3

Experiment [15] deals with Staphylococcus epidermidis. Briefly: Antibacterial activity against methicillin-resistant Staphylococcus epidermidis after 48 hrs by agar dilution method. In short, it runs like this: (§4)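 Agar dilution per NCCLS: 2-fold serial dilutions incorporated into hot Mueller-Hinton agar. Clinical isolates grown from blood slants, suspended in sterile 0.90% NaCl to about 10⁵–10⁶ cfu/mL, spotted onto plates. Incubation 36.5 °C, 48 h. MIC taken as the lowest concentration giving complete growth inhibition. Run in triplicate at pH 7.40.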

The test system of experiment [16] is Staphylococcus aureus. Briefly: Antibacterial activity against methicillin-resistant Staphylococcus aureus after 48 hrs by agar dilution method. The procedure, abridged: as §4

In brackets after ≈: the same amount, converted by molar mass.

`C=C[C@]1(C)C[C@@H](OC(=O)CSC(C)(C)CNC(=O)c2ccc(Cl)cc2)[C@]2(C)[C@H](C)CC[C@]3(CCC(=O)[C@H]32)[C@@H](C)[C@@H]1O`: the zone of inhibition at 80 µg/mL in the experiment with Streptococcus agalactiae [1] came out at 10.8 mm; with Escherichia coli [3], 11.8 mm; in [7] it was 8.72 mm; in the experiment on Staphylococcus aureus [10] it was 11.8 mm. In addition, the zone of inhibition at 160 µg/mL in the experiment on Streptococcus agalactiae [2] worked out at 12.1 mm; in the experiment with Escherichia coli [5] it was 12.9 mm; in [8], 12.7 mm; in the experiment with Staphylococcus aureus [11] it was 13.8 mm. Besides, the zone of inhibition at 320 µg/mL in the experiment with Streptococcus agalactiae [4] worked out at 14 mm; with Escherichia coli [6], 12.6 mm; in [9], 12.4 mm; in the experiment on Staphylococcus aureus [12], 14.6 mm. Further, the MIC with Streptococcus agalactiae [13] came to 4 µg/mL (≈ 6.62 µM); with Escherichia coli [14] it was 2 µg/mL (≈ 3.31 µM); in experiment [15] it was 0.5 µg/mL (≈ 0.827 µM); against Staphylococcus aureus [16], 1 µg/mL (≈ 1.65 µM).

For `C=C[C@]1(C)C[C@@H](OC(=O)CSC(C)(C)CNC(=O)[C@@H](N)c2ccccc2)[C@]2(C)[C@H](C)CC[C@]3(CCC(=O)[C@H]32)[C@@H](C)[C@@H]1O`, the zone of inhibition at 80 µg/mL with Streptococcus agalactiae [1] came to 10.7 mm; in the experiment with Escherichia coli [3] it was 10 mm; in experiment [7] it was 10.3 mm; in the experiment on Staphylococcus aureus [10], 9.82 mm. In addition, the zone of inhibition at 160 µg/mL with Streptococcus agalactiae [2] stood at 10.4 mm; in the experiment with Escherichia coli [5] it was 9.89 mm; in [8], 10.6 mm; with Staphylococcus aureus [11], 10.1 mm. The zone of inhibition at 320 µg/mL in the experiment with Streptococcus agalactiae [4] was 11.2 mm; in the experiment with Escherichia coli [6] it was 10.7 mm; in experiment [9] it was 11.2 mm; with Staphylococcus aureus [12], 10.3 mm. Moreover, the MIC turned out to be 8 µg/mL (≈ 13.4 µM) against Streptococcus agalactiae [13], 4 µg/mL (≈ 6.68 µM) with Escherichia coli [14], 4 µg/mL (≈ 6.68 µM) in experiment [15] and 0.25 µg/mL (≈ 0.417 µM) against Staphylococcus aureus [16].

As to `C=C[C@]1(C)C[C@@H](OC(=O)CSC(C)(C)CNC(=O)c2ccccc2OC)[C@]2(C)[C@H](C)CC[C@]3(CCC(=O)[C@H]32)[C@@H](C)[C@@H]1O`, the zone of inhibition at 80 µg/mL worked out at 11.8 mm in the experiment with Streptococcus agalactiae [1], 12.4 mm in the experiment with Escherichia coli [3], 10.8 mm in [7] and 9.5 mm with Staphylococcus aureus [10]. Further, the zone of inhibition at 160 µg/mL in the experiment on Streptococcus agalactiae [2] was 13 mm; in the experiment with Escherichia coli [5], 15.5 mm; in [8], 12.5 mm; in the experiment on Staphylococcus aureus [11], 12.1 mm. For the same compound, the zone of inhibition at 320 µg/mL in the experiment on Streptococcus agalactiae [4] amounted to 13.7 mm; in the experiment on Escherichia coli [6], 17.4 mm; in experiment [9], 13.5 mm; in the experiment with Staphylococcus aureus [12], 12.4 mm. For the same compound, the MIC with Streptococcus agalactiae [13] is 2 µg/mL (≈ 3.33 µM); in the experiment with Escherichia coli [14] it was 4 µg/mL (≈ 6.67 µM); in [15], 8 µg/mL (≈ 13.3 µM); in the experiment with Staphylococcus aureus [16] it was 0.25 µg/mL (≈ 0.417 µM).

Take `C=C[C@]1(C)C[C@@H](OC(=O)CSC(C)(C)CNC(=O)OCc2ccccc2)[C@]2(C)[C@H](C)CC[C@]3(CCC(=O)[C@H]32)[C@@H](C)[C@@H]1O`: the zone of inhibition at 80 µg/mL with Streptococcus agalactiae [1] was 10.7 mm; in the experiment on Escherichia coli [3] it was 11.7 mm; in experiment [7], 11 mm; in the experiment on Staphylococcus aureus [10] it was 10.4 mm. Also, the zone of inhibition at 160 µg/mL was 10.6 mm in the experiment on Streptococcus agalactiae [2], 15.3 mm with Escherichia coli [5], 10.2 mm in experiment [8] and 11.5 mm in the experiment with Staphylococcus aureus [11]. Moreover, the zone of inhibition at 320 µg/mL was found to be 11.5 mm with Streptococcus agalactiae [4], 14.7 mm in the experiment on Escherichia coli [6], 11 mm in [9] and 12.7 mm with Staphylococcus aureus [12]. Also, the MIC came out at 16 µg/mL (≈ 26.7 µM) with Streptococcus agalactiae [13], 32 µg/mL (≈ 53.3 µM) in the experiment on Escherichia coli [14], 32 µg/mL (≈ 53.3 µM) in experiment [15] and 4 µg/mL (≈ 6.67 µM) in the experiment with Staphylococcus aureus [16].
